Measurements reported in ChEMBL document CHEMBL1240409, “Design, synthesis and evaluation of (E)-alpha-benzylthio chalcones as novel inhibitors of BCR-ABL kinase” (Bioorg Med Chem, 2010).

Legend:
DU-145 = assay: Growth inhibition of human DU145 cells after 96 hrs by trypan blue exclusion assay; type: functional; details: DU-145, 96 h
K562 = assay: Growth inhibition of human K562 cells expressing p210Bcr/Abl after 96 hrs by trypan blue exclusion assay; type: functional, cell-based; details: K562, 96 h
Summary of the method: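 K562 cells were kept in RPMI with 10% FBS and penicillin–streptomycin at 37 °C under 5% CO2. Cells were seeded at 1 × 10^5 cells/mL with a range of compound concentrations, using DMSO as the negative control. After 96 h, viability was counted by Trypan blue exclusion and expressed as percent of DMSO control to derive GI50.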

| Structure (SMILES) | GI50 (DU-145) [µM] | GI50 (K562) [µM] |
| --- | --- | --- |
| O=C(/C(=C\c1ccc(Br)cc1)S(=O)(=O)c1ccc(Br)cc1)c1ccccc1O | > 100 | 10 |
| Cc1ccc(S/C(=C/c2c(O)cc(O)cc2O)C(=O)c2ccc(Cl)cc2)cc1 | > 100 | > 100 |
| Cc1ccc(S/C(=C/c2ccc(C)s2)C(=O)c2ccc(Br)cc2)cc1 | > 100 | 50 |
| O=C(/C(=C\c1c[nH]c2ccc(Br)cc12)SCc1ccc(F)cc1)c1ccc(Cl)cc1 | 50 | 1 |
| Cc1ccc(S(=O)(=O)/C(=C/c2c(O)cc(O)cc2O)C(=O)c2ccc(Cl)cc2)cc1 | > 100 | > 100 |
| O=C(/C(=C\c1c(O)cc(O)cc1O)SCc1ccc(Cl)cc1)c1ccc(Cl)cc1 | > 100 | > 100 |
| COc1ccc(C(=O)/C(=C\c2ccc(Cl)cc2)Sc2ccc(F)cc2)cc1 | > 100 | > 100 |
| O=C(/C(=C\c1ccc(O)cc1O)Sc1ccccc1Br)c1ccc(Cl)cc1 | 50 | 50 |
| Cc1ccc(CS/C(=C/c2ccc(F)c(C)c2)C(=O)c2ccc(Cl)cc2)cc1 | 25 | 10 |
| COc1cc(OC)c(/C=C(\C(=O)c2ccc(Cl)cc2)S(=O)(=O)Cc2ccc(F)cc2)c(OC)c1 | 25 | 1 |
| COc1cc(OC)c(/C=C(/SCc2ccc(Cl)cc2)C(=O)c2ccc([N+](=O)[O-])cc2)c(OC)c1 | > 100 | 50 |
| Cc1ccc(S/C(=C/c2cc(Cl)cc(Cl)c2Cl)C(=O)c2ccc(Cl)cc2)cc1 | 50 | 50 |
| COc1ccc(/C=C(\C(=O)c2ccc(Cl)cc2)S(=O)(=O)Cc2ccccc2Cl)cc1 | 50 | 25 |
| COc1cc(OC)c(/C=C(/Sc2ccc(C)cc2)C(=O)c2ccc(Br)cc2)c(OC)c1 | > 100 | 50 |
| O=C(/C(=C\c1c(O)cc(O)cc1O)Sc1ccccc1Br)c1ccc(Br)cc1 | > 100 | > 100 |
| Cc1ccc(S(=O)(=O)/C(=C/c2ccc(N(C)C)cc2)C(=O)c2ccc(Cl)cc2)cc1 | > 100 | > 100 |
| Cc1ccc(/C=C(/SCc2ccc(Cl)cc2Cl)C(=O)c2ccc(Cl)cc2)s1 | 50 | 50 |
| CCOc1ccc(/C=C(/Sc2ccccc2Cl)C(=O)c2ccc(Cl)cc2)cc1OC | 50 | 1 |
| COc1ccc(/C=C(\C(=O)c2ccc(Br)cc2)S(=O)(=O)Cc2ccc(F)cc2)cc1 | 25 | 25 |
| Cc1ccsc1/C=C(/SCc1ccccc1F)C(=O)c1ccc(Cl)cc1 | 50 | 50 |
| Cc1ccc(S/C(=C/c2ccc(Br)cc2)C(=O)c2ccc(Cl)cc2)cc1 | 25 | 50 |
| O=C(O)c1cc(/C=C(\C(=O)c2c(F)c(F)c(F)c(F)c2F)S(=O)(=O)c2ccc(Br)cc2)ccc1O | > 100 | > 100 |
| Cc1ccc(CS(=O)(=O)/C(=C/c2ccc(Br)cc2)C(=O)c2ccc(Cl)cc2)cc1 | 25 | 10 |

Second part, the molecule after the results:

| GI50 (DU-145) [µM] | GI50 (K562) [µM] | Structure (SMILES) |
| --- | --- | --- |
| 10 | 10 | Cc1ccc(CS(=O)(=O)/C(=C/c2c[nH]c3ccc(Br)cc23)C(=O)c2ccc(Cl)cc2)cc1 |
| 10 | 25 | Cc1ccc(S/C(=C/c2ccc(O)c([N+](=O)[O-])c2)C(=O)c2ccc(Cl)cc2)cc1 |
| 10 | 1 | O=C(/C(=C\c1ccc(Cl)cc1Cl)S(=O)(=O)c1ccc(Br)cc1)c1ccc(Br)cc1 |
| 10 | 10 | COc1ccccc1/C=C(/SCc1ccc(F)cc1)C(=O)c1ccc(Br)cc1 |
| 10 | 10 | O=C(/C(=C\c1ccccc1OCc1ccccc1)Sc1ccc(Br)cc1)c1ccc(Cl)cc1 |
| 1 | 1 | O=C(/C(=C\c1ccc(Cl)cc1)Sc1ccc(Br)cc1)c1ccc(Br)cc1 |
| 25 | 1 | Cc1ccc(S/C(=C/c2ccc(F)c(C)c2)C(=O)c2ccc(Br)cc2)cc1 |
| 1 | 1 | COc1ccc(S(=O)(=O)/C(=C/c2ccccc2OCc2ccccc2)C(=O)c2ccc(Cl)cc2)cc1 |
| 10 | 10 | COc1ccccc1/C=C(\C(=O)c1ccc(Cl)cc1)S(=O)(=O)c1ccc(Br)cc1 |
| 25 | 25 | Nc1c(Br)cc(Br)cc1/C=C(\C(=O)c1ccc(Br)cc1)S(=O)(=O)c1ccc(Br)cc1 |
| 25 | 25 | Cc1ccc(CS(=O)(=O)/C(=C/c2sccc2C)C(=O)c2ccc(Cl)cc2)cc1 |
| 25 | 25 | CCOc1ccc(/C=C(/SCc2ccc(C)cc2)C(=O)c2ccc(Cl)cc2)cc1OC |
| 25 | 10 | COc1cc(OC)c(C=C(SCc2ccccc2Cl)C(=O)c2ccc(Cl)cc2)c(OC)c1 |
| 1 | 1 | O=C(/C(=C\c1ccc(F)cc1Cl)Sc1ccc(Br)cc1)c1ccc(Br)cc1 |
| 1 | 1 | COc1ccc(/C=C(\C(=O)c2ccc(Br)cc2)S(=O)(=O)c2ccc(C)cc2)cc1 |
| 1 | 1 | COc1ccc(/C=C(/Sc2ccc(C)cc2)C(=O)c2ccc(Cl)cc2)cc1 |
| 1 | < 1 | Cc1ccc(CS/C(=C/c2ccc(F)c([N+](=O)[O-])c2)C(=O)c2ccc(Cl)c([N+](=O)[O-])c2)cc1 |

| GI50 (DU-145) [µM] | GI50 (K562) [µM] | Structure (SMILES) |
| --- | --- | --- |
| 1 | 1 | Cc1ccc(CS/C(=C/c2ccccc2OCc2ccccc2)C(=O)c2ccc(Cl)cc2)cc1 |
| 10 | 10 | Cc1ccc(C)c(/C=C(\C(=O)c2ccc(Cl)cc2)S(=O)(=O)Cc2ccc(Cl)cc2)c1 |
| 1 | 2.5 | O=C(/C(=C\c1ccc(Br)cc1)Sc1ccc(Br)cc1)c1ccc(Br)cc1 |
| 1 | 1 | O=C(C(=Cc1ccc(Br)cc1)S(=O)(=O)Cc1ccccc1Cl)c1ccc(Cl)cc1 |
| 25 | 10 | O=C(/C(=C\c1ccc(Cl)cc1)S(=O)(=O)c1ccc(Cl)cc1)c1ccc(Cl)cc1 |
| 1 | 1 | Cc1ccc(CS(=O)(=O)/C(=C/c2cc(C)ccc2C)C(=O)c2ccc(Cl)cc2)cc1 |
| 20 | 20 | O=C(C(=Cc1ccc(Br)cc1)S(=O)(=O)Cc1ccc(I)cc1)c1ccc(I)cc1 |
| 1 | 50 | Cc1ccc(C)c(/C=C(/SCc2ccc(F)cc2)C(=O)c2ccc(Br)cc2)c1 |
| 1 | 1 | O=C(/C(=C\c1ccc(O)c([N+](=O)[O-])c1)Sc1ccc(Br)cc1)c1ccc(Br)cc1 |
| 10 | 10 | COc1ccccc1/C=C(\C(=O)c1ccc(Cl)cc1)S(=O)(=O)Cc1ccc(C)cc1 |
| 10 | 10 | COc1ccc(/C=C(\C(=O)c2ccc(Br)cc2)S(=O)(=O)Cc2ccc(Cl)cc2)c(O)c1 |
| 10 | 10 | O=C(/C(=C/c1ccc(Cl)cc1)Cc1c[nH]c2ccccc12)c1ccc(Cl)cc1Cl |
| 1 | 1 | CCOc1ccc(/C=C(\C(=O)c2ccc(Br)cc2)S(=O)(=O)c2ccc(C)cc2)cc1OC |
| 1 | 1 | COc1cc(OC)c(/C=C(/SCc2ccc(F)cc2)C(=O)c2ccc(Br)cc2)c(OC)c1 |
| 1 | 1 | O=C(/C(=C\c1ccc(Br)cc1)SCc1ccc(Cl)cc1)c1ccc(Cl)cc1 |
| 10 | 10 | COc1ccccc1/C=C(/Sc1ccc(Br)cc1)C(=O)c1ccc(Cl)cc1 |
